Drawing on ChEMBL document CHEMBL1128446, “Pyrazinoic acid esters with broad spectrum in vitro antimycobacterial activity” (1995), this text covers MIC for 27 compounds.

Holding throughout (format): functional
Test [1] deals with Mycobacterium tuberculosis. The experiment in a line: Minimum Inhibitory Concentration against Mycobacterium tuberculosis ATCC 35801. Put shortly:
(§1)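 Broth macrodilution in tubes of modified Middlebrook 7H10 broth (agar and malachite green omitted) with 10% OADC and 0.05% Tween 80 at pH 5.8. Cultures were grown 3 days at 37 °C on a rotary shaker, then diluted with 7H10 broth to 1 Klett unit/mL. Stocks were made in water or DMSO and filter-sterilised; 2-fold serial dilutions were tested. Tubes shaken 7–10 days at 37 °C, with a drug-free control. MIC = lowest concentration (μg/mL) with no visible turbidity.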

For test [2], the system named is Mycobacterium kansasii. Put plainly: Minimum Inhibitory Concentration against clinical isolates of Mycobacterium kansasii S. Put shortly: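 Grown 3 days at 37 °C on a rotary shaker in modified Middlebrook 7H10 broth (agar and malachite green omitted) with 10% OADC and 0.05% Tween 80. Diluted to 1 Klett unit/mL. Tubes held serial 2-fold dilutions in 7H10 broth at pH 5.8, from stocks in water or DMSO, and were shaken at 37 °C for 7–10 days with a drug-free control. MIC was the lowest concentration with no visible turbidity.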

Test [3] deals with Mycobacterium tuberculosis. Put plainly: Minimum Inhibitory Concentration against Mycobacterium tuberculosis ATCC 27294. Put shortly:
as §1

For test [4], the system named is Mycobacterium avium. Put plainly: Minimum Inhibitory Concentration against clinical isolates of Mycobacterium avium complex ATCC 49601. The gist of the method:
as §1

Test [5] deals with Mycobacterium avium. Put plainly: Minimum Inhibitory Concentration in clinical isolates against Mycobacterium avium complex 101. Put shortly: as §1
The subject of test [6] is Mycobacterium avium. Put plainly: Minimum Inhibitory Concentration in clinical isolates against Mycobacterium avium complex ATCC 49601. Put shortly: as §1
The mark [7] stands for this setting: Mycobacterium tuberculosis, ATCC 27294, read-out: MIC.

Structures are written as SMILES. In brackets after ≈: the same amount, converted by molar mass.

In general, MIC refers to the lowest concentration that inhibits growth of the organism. Turning to `CCCCCCC(C)OC(=O)c1cnc(F)cn1` (centres undefined), the MIC is 4 µg/mL (≈ 15.7 µM) in test [1]; less than 0.03 µg/mL in test [2]; 2 µg/mL (≈ 7.86 µM) in test [3] (setting [7]); 64 µg/mL (≈ 252 µM) in test [4]; 32 µg/mL (≈ 126 µM) in test [5].
`CCCCCCCC(C)OC(=O)c1cnc(Cl)cn1` (centres undefined): the MIC was 0.5 µg/mL (≈ 1.76 µM) in test [1]; less than 0.03 µg/mL in test [2]; 1 µg/mL (≈ 3.51 µM) in test [3] (setting [7]); 32 µg/mL (≈ 112 µM) in test [4]; 32 µg/mL (≈ 112 µM) in test [5].
On to `CCCCCCCOC(=O)c1cnc(C)cn1`, for which the MIC in test [1] is 0.25 µg/mL (≈ 1.06 µM); in test [2] it was 4 µg/mL (≈ 16.9 µM); in test [3] (setting [7]), 0.5 µg/mL (≈ 2.12 µM); in test [4], 32 µg/mL (≈ 135 µM); in test [5] it was 32 µg/mL (≈ 135 µM).
Consider `CCCCOC(=O)c1cnc(Cl)cn1`, for which the MIC in test [1] was 0.5 µg/mL (≈ 2.33 µM); in test [2], less than 1 µg/mL; in test [3] (setting [7]), 0.25 µg/mL (≈ 1.16 µM); in test [4], 128 µg/mL (≈ 596 µM); in test [5], 64 µg/mL (≈ 298 µM).
Turning to `CCCCCCCCC(C)(CCCC)OC(=O)c1cnc(Cl)cn1` (centres undefined), the minimal inhibitory concentration (MIC) was 16 µg/mL (≈ 45.1 µM) in test [1]; 16 µg/mL (≈ 45.1 µM) in test [2]; 16 µg/mL (≈ 45.1 µM) in test [3] (setting [7]); more than 64 µg/mL in test [4]; more than 64 µg/mL in test [5].
On to `CCCCCCCCCCOC(=O)c1cnccn1`, for which the minimum inhibitory concentration (MIC) in test [1] was 0.25 µg/mL (≈ 0.946 µM); in test [2] it was 0.25 µg/mL (≈ 0.946 µM); in test [3] (setting [7]) it was 0.5 µg/mL (≈ 1.89 µM); in test [4], 8 µg/mL (≈ 30.3 µM); in test [5], 32 µg/mL (≈ 121 µM).
Regarding `CCCCCCCCCOC(=O)c1cnc(C)cn1`, the MIC was 1 µg/mL (≈ 3.78 µM) in test [1]; 2 µg/mL (≈ 7.57 µM) in test [2]; 1 µg/mL (≈ 3.78 µM) in test [3] (setting [7]); 32 µg/mL (≈ 121 µM) in test [4]; 64 µg/mL (≈ 242 µM) in test [5].
Consider `CCCCCCCCC(C)(C)OC(=O)c1cnc(Cl)cn1`, for which the MIC was 1 µg/mL (≈ 3.2 µM) in test [1]; 1 µg/mL (≈ 3.2 µM) in test [2]; 0.125 µg/mL (≈ 0.4 µM) in test [3] (setting [7]); 64 µg/mL (≈ 205 µM) in test [4]; 64 µg/mL (≈ 205 µM) in test [5].
Consider `CCCCCC(C)OC(=O)c1cnc(Cl)cn1` (centres undefined), for which the MIC in test [1] is 0.5 µg/mL (≈ 1.95 µM); in test [2], less than 0.125 µg/mL; in test [3] (setting [7]) it was 0.06 µg/mL (≈ 0.234 µM); in test [4] it was 32 µg/mL (≈ 125 µM); in test [5], 32 µg/mL (≈ 125 µM).
As to `CCCCCCCCCCOC(=O)c1cnc(Cl)cn1`, the MIC in test [1] stood at 0.25 µg/mL (≈ 0.837 µM); in test [2] it was 0.5 µg/mL (≈ 1.67 µM); in test [3] (setting [7]) it was 0.5 µg/mL (≈ 1.67 µM); in test [4], 16 µg/mL (≈ 53.5 µM); in test [5], 32 µg/mL (≈ 107 µM).
Consider `CCCCCCCCCOC(=O)c1cnc(Cl)cn1`, for which the MIC is 1 µg/mL (≈ 3.51 µM) in test [1]; 0.125 µg/mL (≈ 0.439 µM) in test [2]; less than 0.03 µg/mL in test [3] (setting [7]); 16 µg/mL (≈ 56.2 µM) in test [4]; 32 µg/mL (≈ 112 µM) in test [5].
In the case of `CCCCCCC(C)(CCCCC)OC(=O)c1cnc(Cl)cn1` (centres undefined), the MIC is 8 µg/mL (≈ 23.5 µM) in test [1]; 8 µg/mL (≈ 23.5 µM) in test [2]; 2 µg/mL (≈ 5.87 µM) in test [3] (setting [7]); more than 64 µg/mL in test [4]; more than 64 µg/mL in test [5].
As to `CCCCCC(CC)OC(=O)c1cnc(Cl)cn1` (centres undefined), the minimum inhibitory concentration (MIC) was 1 µg/mL (≈ 3.69 µM) in test [1]; 0.125 µg/mL (≈ 0.462 µM) in test [2]; 0.25 µg/mL (≈ 0.923 µM) in test [3] (setting [7]); 256 µg/mL (≈ 945 µM) in test [4]; more than 256 µg/mL in test [5].
`Cc1cnc(C(=O)O)cn1`: the MIC was 64 µg/mL (≈ 463 µM) in test [1]; 1020 µg/mL (≈ 7410 µM) in test [2]; 64 µg/mL (≈ 463 µM) in test [3] (setting [7]); more than 1020 µg/mL in test [6]; 1020 µg/mL (≈ 7410 µM) in test [5].
With `O=C(O)c1cnc(Cl)cn1`, the MIC is 64 µg/mL (≈ 404 µM) in test [1], 64 µg/mL (≈ 404 µM) in test [2], 64 µg/mL (≈ 404 µM) in test [3] (setting [7]) and more than 1020 µg/mL in test [6].
As for `Cc1ccc(C(C)OC(=O)c2cnc(Cl)cn2)cc1` (centres undefined), the MIC in test [1] amounted to 1 µg/mL (≈ 3.61 µM); in test [2], 1 µg/mL (≈ 3.61 µM); in test [3] (setting [7]), 1 µg/mL (≈ 3.61 µM); in test [4], 16 µg/mL (≈ 57.8 µM); in test [5] it was 256 µg/mL (≈ 925 µM).
For the compound `O=C(OCCc1ccc(Cl)cc1)c1cnc(Cl)cn1`, the MIC is 32 µg/mL (≈ 108 µM) in test [1]; 0.5 µg/mL (≈ 1.68 µM) in test [2]; 2 µg/mL (≈ 6.73 µM) in test [3] (setting [7]); 8 µg/mL (≈ 26.9 µM) in test [4]; 16 µg/mL (≈ 53.8 µM) in test [5].
Regarding `O=C(OC(c1ccccc1)c1ccccc1)c1cnc(Cl)cn1`, the MIC was 16 µg/mL (≈ 49.3 µM) in test [1]; 8 µg/mL (≈ 24.6 µM) in test [2]; 16 µg/mL (≈ 49.3 µM) in test [3] (setting [7]); more than 64 µg/mL in test [4]; more than 64 µg/mL in test [5].
Regarding `O=C(Oc1ccc(F)cc1)c1cnccn1`, the MIC in test [2] came to 64 µg/mL (≈ 293 µM); in test [3], 32 µg/mL (≈ 147 µM); in test [3] (setting [7]), 32 µg/mL (≈ 147 µM); in test [6] it was 128 µg/mL (≈ 587 µM); in test [5] it was 128 µg/mL (≈ 587 µM).
As to `CCCCCCCC(OC(=O)c1cnc(Cl)cn1)C(C)C` (centres undefined), the MIC in test [1] was 2 µg/mL (≈ 6.39 µM); in test [2] it was 0.25 µg/mL (≈ 0.799 µM); in test [3] (setting [7]), 0.5 µg/mL (≈ 1.6 µM); in test [4], 256 µg/mL (≈ 818 µM); in test [5], more than 256 µg/mL.
Taken in the same sequence, the figures for `CCCCCCCCOC(=O)c1cnc(Cl)cn1` were less than 0.03 µg/mL, less than 0.03 µg/mL, 0.06 µg/mL (≈ 0.222 µM), 16 µg/mL (≈ 59.1 µM) and 16 µg/mL (≈ 59.1 µM).
Regarding `CCCCCOC(=O)c1cnc(Cl)cn1`, the MIC in test [1] is 0.25 µg/mL (≈ 1.09 µM); in test [2], less than 0.03 µg/mL; in test [3] (setting [7]), 0.06 µg/mL (≈ 0.262 µM); in test [4], 32 µg/mL (≈ 140 µM); in test [5], 32 µg/mL (≈ 140 µM).
For `COC(=O)c1cnc(Cl)cn1`, the minimum inhibitory concentration (MIC) in test [1] turned out to be 8 µg/mL (≈ 46.4 µM); in test [2] it was 2 µg/mL (≈ 11.6 µM); in test [3] (setting [7]) it was 4 µg/mL (≈ 23.2 µM); in test [4], 64 µg/mL (≈ 371 µM); in test [5], 256 µg/mL (≈ 1480 µM).
With `CCCCCCCCCCCC(C)OC(=O)c1cnc(Cl)cn1` (centres undefined), the MIC in test [1] turned out to be 0.5 µg/mL (≈ 1.47 µM); in test [2] it was 0.06 µg/mL (≈ 0.176 µM); in test [3] (setting [7]) it was 2 µg/mL (≈ 5.87 µM); in test [4], 32 µg/mL (≈ 93.9 µM); in test [5], 256 µg/mL (≈ 751 µM).
Consider `C=CCOC(=O)c1cnc(Cl)cn1`, for which the MIC in test [1] was 1 µg/mL (≈ 5.04 µM); in test [2], less than 1 µg/mL; in test [3] (setting [7]), 1 µg/mL (≈ 5.04 µM); in test [4] it was 64 µg/mL (≈ 322 µM); in test [5], 64 µg/mL (≈ 322 µM).
For `NC(=O)c1cnccn1` [PYRAZINAMIDE], the minimal inhibitory concentration (MIC) was 32 µg/mL (≈ 260 µM) in test [1]; 2050 µg/mL (≈ 16600 µM) in test [2]; 16 µg/mL (≈ 130 µM) in test [3] (setting [7]); more than 2050 µg/mL in test [6]; more than 2050 µg/mL in test [5].
`O=C(O)c1cnccn1` [PYRAZINOIC ACID]: the minimum inhibitory concentration (MIC) in test [1] was 32 µg/mL (≈ 258 µM); in test [2], 256 µg/mL (≈ 2060 µM); in test [3] (setting [7]), 32 µg/mL (≈ 258 µM); in test [6] it was more than 1020 µg/mL; in test [5], more than 1020 µg/mL.
